Published values collected from several papers.
Each line is one published result; the experiments were not run side by side.
mraY: mraY (Staphylococcus aureus, UniProt Q2FZ93)
HTR2B: 5-hydroxytryptamine receptor 2B (HTR2B, Homo sapiens, UniProt P41595)

CCCCCCC#Cc1cncc(-c2nnc(SC[C@H]3O[C@@H](n4ccc(=O)[nH]c4=O)[C@H](O)[C@@H]3O)n2C)c1  inhibition (mraY; cell-free assay, inhibitor; 250 µM): 0%
CCN1/C(=C/C(C)=O)Sc2ccc(F)cc21  inhibition (Gastrin/cholecystokinin type B receptor (CCKBR, Homo sapiens, UniProt P32239); ligand displacement, radioligand; 10 µM): 1.43%
CCCCCCC#Cc1cncc(-c2nnc(SCc3cc(C(F)(F)F)cc(C(F)(F)F)c3)n2CCCN)c1  inhibition (mraY; cell-free assay, inhibitor; 250 µM): 53%
Cc1cc(O)c(-c2ccc([C@@H](C)CN(C)C)cc2)c2c1[nH]c(=O)c1sccc12  inhibition (Acylglycerol kinase, mitochondrial (Homo sapiens, UniProt Q53H12); enzyme activity, inhibitor; 0.1 µM, lysate): 1.28%
COc1cc2c3c(c1OC)-c1c(OC)ccc(N4CCOCC4)c1CC3N(C)CC2 (stereo not drawn)  inhibition (HTR2B; ligand displacement, radioligand; 10 µM): 80%
Cc1cc(F)cc2c(CCC(=O)N[C@@H]3C(=O)NC[C@H]3O)c(-c3ccc(F)cc3)[nH]c12  inhibition (Substance-P receptor (TACR1, Homo sapiens, UniProt P25103); cell-free assay; 10 µM): 25%
CC[N+]1(C)CCc2cc(OC)c(OC)c3c2C1Cc1cccc(OC)c1-3 (stereo not drawn)  inhibition (HTR2B; ligand displacement, radioligand; 10 µM): 26%
CCCCCCC#Cc1cncc(-c2nnc(SCc3cc([N+](=O)[O-])cc([N+](=O)[O-])c3)n2CCO)c1  inhibition (mraY; cell-free assay, inhibitor; 250 µM): 55%
COc1cc2c3c(c1OC)-c1c(OC)ccc(-c4ccc(C#N)cc4)c1CC3N(C)CC2 (stereo not drawn)  inhibition (5-hydroxytryptamine receptor 2C (HTR2C, Homo sapiens, UniProt P28335); ligand displacement, radioligand; 10 µM): 24%
NC/C(=C\F)COc1cccc(Cn2c(=S)[nH]c(=O)c3[nH]cnc32)c1  inhibition (B2 bradykinin receptor (BDKRB2, Homo sapiens, UniProt P30411); ligand displacement, radioligand; 10 µM): < 50%
CCCCCCC#Cc1cncc(-c2nnc(SCc3ccc(Cl)cc3)n2CCO)c1  inhibition (mraY; cell-free assay, inhibitor; 250 µM): 0%
COc1cc2c3c(c1OC)-c1c(OC)ccc(NC(C)=O)c1CC3N(C)CC2 (stereo not drawn)  inhibition (HTR2B; ligand displacement, radioligand; 10 µM): 20%
